Screens (PubChem BioAssay)
MC4R antagonist: MC4R antagonists of cAMP signaling, primary screen, cell-based, TR-FRET, antagonist arm of biased-ligand search; Melanocortin receptor 4 (Homo sapiens), P32245; MC4R-expressing cells, MTII-stimulated cAMP, LANCE TR-FRET; inhibition, % at 6.5 µM; hit rate 0.48% among 360,000; AID 540295, 2011;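 active means inhibition above its plate's cutoff, the mean of tested wells on that plate plus 3 SD, cut at about 29% in these data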
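System – human MC4R-expressing U2OS cells · Also added – Melanotan II · Dosing – one concentration, 6.5 µM nominal · Timing – 30-min compound, 1-h challenge, 1-h detection, room temperature · Measured by – Eu-cAMP/anti-cAMP TR-FRET, emission 671 nm · Replicates – singlicate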
MC4R barr agon: MC4R agonists recruiting beta-arrestin, primary screen, cell-based, luminescence, agonist arm of biased-ligand search; hit rate 0.98% among 360,000; activation, % at 8.9 µM; U2OS MC4R beta-arrestin complementation; percent of melanotan II response, DMSO zero; Melanocortin receptor 4 (Homo sapiens), P32245;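 active means activation above a per-plate cutoff, the mean activation of sample wells on that plate plus 3 SD, cut at about 8% in these data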
TMEM16A inh: TMEM16A chloride channel inhibitors, primary screen, cell-based, HTS. Anoctamin-1 (Mus musculus), Q8BHY3. HEK293 TMEM16A/YFP iodide influx fluorescence, ionomycin. normalized B-score (activity score, 25-100; higher = stronger inhibition) at 10 µM. hit rate 1.2% among 310,000;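 active means ratio plate-corrected score three or more library SD toward inhibition, starting fluorescence score within five deviations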;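 further: score derived from kinetic fluorescence span divided by baseline fluorescence per well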
MIN6 prolif: inducers of MIN6 beta-cell proliferation, primary screen, ATP luminescence, uHTS | MIN6 cells proliferation, ATPlite luminescence, 48 h; cells starved in 0.2% serum; 100% = growth in 10% serum | proliferation, % at 10 µM | hit rate 0.29% among 330,000;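 active means compounds whose signal lies at least 3.5 SD above the mean of all wells on their plate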
HTR2A ag: mouse Htr2a agonists via beta-arrestin recruitment, primary screen, cell-based, luminescence. 5-hydroxytryptamine receptor 2A (Mus musculus), P35363. CHO-K1 mHTR2A beta-arrestin complementation; percent of 30 µM serotonin response. activation, % at 7.6 µM. hit rate 0.66% among 360,000. AID 624169, 2012;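 active means activation above a run cutoff, the mean activation of all tested compounds plus 3 SD, cut at about 14% in these data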
Target sequence (P35363 whole entry, looked up): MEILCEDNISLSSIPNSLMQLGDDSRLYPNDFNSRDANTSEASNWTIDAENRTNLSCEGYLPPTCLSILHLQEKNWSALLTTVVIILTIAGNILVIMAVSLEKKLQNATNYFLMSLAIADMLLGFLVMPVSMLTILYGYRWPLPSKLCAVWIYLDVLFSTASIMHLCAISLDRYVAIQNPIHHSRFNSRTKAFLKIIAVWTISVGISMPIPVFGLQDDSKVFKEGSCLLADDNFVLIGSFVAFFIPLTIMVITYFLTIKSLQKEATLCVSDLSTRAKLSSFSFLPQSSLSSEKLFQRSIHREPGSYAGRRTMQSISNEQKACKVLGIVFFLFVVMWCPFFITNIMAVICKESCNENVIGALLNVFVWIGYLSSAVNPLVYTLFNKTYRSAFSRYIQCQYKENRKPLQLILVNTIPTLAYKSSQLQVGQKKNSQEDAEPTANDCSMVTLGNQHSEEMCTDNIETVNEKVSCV
TMEM16A act: TMEM16A chloride channel activators or potentiators, primary screen, cell-based, HTS; Anoctamin-1 (Mus musculus), Q8BHY3; HEK293 TMEM16A/YFP-H148Q/I152L, iodide quench fluorescence; stronger effect = lower value; B-score at 10 µM; hit rate 0.3% among 340,000; AID 623877, 2012;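 active means fluorescence-ratio B-score plate-corrected deviation score at least 3 library SD below zero, with starting fluorescence score within 5 deviations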;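 further: channel opened by trigger with iodide after compound preincubation; score built on the fluorescence ratio of max minus min over baseline; more negative score means more quench and so TMEM16A activation or potentiation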
OPRM1 ag: OPRM1 agonists via beta-arrestin recruitment, confirmation, counter-screen for mouse HTR2A agonist project, cell-based, luminescence, single concentration; hit rate 5.3% among 2,300; activation, % at 9.3 µM; shares compounds with HTR2A ag; U2OS OPRM1 beta-arrestin PathHunter; DMSO 0%, DAMGO 9.3 µM 100%;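 active means mean activation above the mean of DMSO-only wells plus 3 SD, cut at about 0.5% in these data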
HTR2A ag conf: mouse HTR2A agonists, beta-arrestin recruitment, confirmation, cell-based, luminescence, CHO-K1 PathHunter, triplicate; shares compounds with HTR2A ag; DMSO 0%, 30 µM serotonin 100%; activation, % at 7.6 µM; hit rate 19% among 2,300; AID 624381, 2012;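 active means mean activation across triplicates above the hit threshold derived in the original primary screen, cut at about 15% in these data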
A number is an active result; n = inactive; x = not tested or not shown. A selection: hits, their analogues and other compounds. The true share with any hit is near 3.4%.

SMILES	MC4R antagonist	MC4R barr agon	TMEM16A inh	MIN6 prolif	HTR2A ag	TMEM16A act	OPRM1 ag	HTR2A ag conf
COCCN1C(=O)c2cc(C(=O)Nc3cccc(F)c3)ccc2C1Nc1cccc(F)c1 (centres undefined)	n	n	n	n	n	n	x	x
C/C=C/c1cccc(-c2nc(C(=O)NC3Cc4ccccc4C3)cc3c2[C@@H](CCO)N(C(C)=O)C3)c1	x	x	x	x	n	x	x	x
CC1CCCN(C(=O)CSCC(=O)Nc2nc(-c3cccs3)cs2)C1 (centres undefined)	n	n	n	n	15	n	n	n
O=C(Nc1ccccn1)c1ccc(S(=O)(=O)N2CCCCCC2)cc1	n	n	n	n	14.8	n	n	n
O=C(CNC(=O)c1ccccc1)NCCCSc1ccccc1	n	n	x	n	n	n	x	x
COc1ccc(OC)c(/C=C/C(=O)OCC(=O)NC2CCCCCCC2)c1	n	n	x	n	16	n	n	n
Cc1ccccc1C(=O)O/N=C(\c1ccccc1)c1ccccn1	n	n	n	n	23	n	n	43
COc1ccc2c(c1)c(CC(=O)Nc1cc(C)ccc1C)c(C)n2C(=O)c1ccc(Cl)cc1	n	n	n	n	n	n	x	x
CCNC(=O)N(C)c1c(CC)nc2ccc(C(=O)N3CCN(S(=O)(=O)CC)CC3)cn12	n	n	x	x	n	x	x	x
CC(Sc1nnc(-c2cccnc2)o1)C(=O)NC1CCCCC1 (centres undefined)	n	n	x	n	n	n	x	x
O=C(c1cc(-c2ccco2)on1)N1CCN(c2ccccc2)CC1	n	n	n	n	30	n	n	n
CC(c1nc2ccccc2n1Cc1ccccc1)n1c(-c2cnccn2)nc2ccccc21 (centres undefined)	x	x	x	x	n	x	x	x
Cc1cccc(C)c1-n1nnnc1C(C1CC1)N1CCN(C/C=C/c2ccccc2)CC1 (centres undefined)	x	x	x	x	30	x	n	57
OCCNc1ncnc2c1c(-c1ccccc1)c(-c1ccccc1)n2Cc1ccco1	n	n	n	n	14.5	n	n	n
COc1ccc(-c2cc(NC(C)=O)c3ncc(-c4ccccc4)n3c2)cc1OC	n	n	x	x	n	x	x	x
O=S(=O)(c1ccc(OCC(O)CN2CCN(c3ccccc3)CC2)cc1)N1CCOCC1 (centres undefined)	n	n	n	n	18	n	n	83
O=C(COc1ccccc1)NCc1n[nH]c(=S)n1-c1ccccc1	n	n	n	n	16.5	n	n	n
COC(=O)C1=C(C)NC(=O)CC1c1cccc(Cl)c1Cl (centres undefined)	n	n	n	n	23.9	n	n	n
N#Cc1ccc(CN2CCN(C(=O)CNS(=O)(=O)c3ccc4c(c3)OCCCO4)CC2)cc1	n	n	x	n	15.2	n	n	n
CSCCC(NS(=O)(=O)c1ccccc1)C(=O)Nc1nccs1 (centres undefined)	n	n	x	n	n	n	x	x
CCOc1ccc(C(=O)NC2CCN(C(=O)Nc3ccc(F)cc3)CC2)cc1	n	n	n	n	n	n	x	x
COc1cccc(CN2CCN(C(=S)NCc3ccc(Cl)cc3)CC2)c1	n	n	n	n	29	n	0.8	25
CCCCN1C(=O)C(CC(=O)NCCc2ccccn2)CC(C(=O)N(C(C)C)C(C)C)=C1C (centres undefined)	n	n	x	x	n	x	x	x
NS(=O)(=O)c1ccc(NC(=O)COC(=O)C2CC(=O)N(Cc3ccccc3)C2)cc1 (centres undefined)	n	n	n	n	15.7	n	n	n
COc1cccc(NC(=O)c2ccc(CN3CCN(c4ccccc4)CC3)cc2)c1	n	n	n	n	33	n	n	60
SMILES	MC4R antagonist	MC4R barr agon	TMEM16A inh	MIN6 prolif	HTR2A ag	TMEM16A act	OPRM1 ag	HTR2A ag conf
Cn1c(SCC(=O)NCC2CCCO2)nnc1-c1c[nH]c2ccccc12 (centres undefined)	n	n	n	n	37	n	n	n
C[C@H]1CN=C(N(C)C)N1CCCC1CCCCC1	n	n	n	n	n	n	x	x
CC(C)(C)OC(=O)NCCCC[C@H](NC(=O)c1nc[nH]c1C(=O)NCC(=O)OCc1ccccc1)C(=O)OC(C)(C)C	n	n	n	n	n	n	x	x
CCOC(=O)c1c(C)[nH]c(C)c1S(=O)(=O)NCc1cc(C)ccc1C	n	n	n	n	n	n	x	x
CC(C)(C)NC(=O)C(c1cc2ccccc2o1)n1c(=O)c(-c2cc3ccccc3[nH]2)nc2ccccc21 (centres undefined)	x	x	x	x	31	x	n	n
COc1ccc(S(=O)(=O)NCC2CCC(C(=O)NCCCN3CCCC3=O)CC2)cc1 (centres undefined)	n	n	n	n	n	n	x	x
O=S(=O)(c1ccc(OCC(O)CN2CCN(c3ccccc3O)CC2)cc1)N1CCOCC1 (centres undefined)	n	n	n	n	19	n	n	46
CC(C)(C)C(=O)N(Cc1nc2ccccc2c(=O)[nH]1)Cc1cccs1	n	n	n	n	15	n	n	n
C[C@@H]1CC[C@]2(C(=O)O[C@@H]3O[C@H](CO)[C@@H](O)[C@H](O)[C@H]3O)CC[C@]3(C)C(=CCC4[C@@]5(C)CC[C@H](O[C@@H]6OC[C@H](O)[C@H](O[C@@H]7O[C@H](CO)[C@@H](O)[C@H](O)[C@H]7O)[C@H]6O)C(C)(C)C5CC[C@]43C)C2[C@]1(C)O (some centres undefined)	n	n	x	n	n	n	x	x
O=C(NCc1ccc(Cl)cc1)N1CCN(Cc2ccccc2)CC1	n	n	n	n	35	n	n	n
CCOC(=O)C1=C(CC)Nc2ccccc2N/C1=N\S(=O)(=O)c1cccc(C(C)=O)c1	n	n	x	n	20	n	n	n
COc1ccc(N2CC(C)(C)[C@H](CC(=O)Nc3ccccc3)C2=O)cc1	n	n	x	x	n	x	x	x
CCn1c(SCC(=O)O)nnc1-c1cc2c(C)nn(-c3ccccc3)c2s1	n	n	n	n	n	n	x	x
CCc1ccc(CN2CCCC(C(=O)Nc3ccccc3-c3ccc(OC)cc3)C2)o1 (centres undefined)	n	n	n	n	n	n	x	x
Cn1c(N)c(C(=O)/C=C/c2ccccc2)c(=O)[nH]c1=O	n	n	n	n	26	n	n	n
Cn1c2ccccc2c2cnn(CC(=O)NCCCN3CCN(c4ccccc4F)CC3)c(=O)c21	n	n	n	n	n	n	x	x
CSc1nc(C)cc(NC(N)=O)n1	n	n	n	n	14.7	n	n	n
CCN(CC)C(=O)c1ccc(-c2nnc(Nc3ccc(C(=O)NC)cc3)c3ccccc23)cc1	n	n	n	n	14.5	n	n	n
CCN1C(=O)[C@H]2[C@H]3CN=C(SCC(=O)c4ccccc4)N3[C@@](CC)(C(=O)OC)[C@H]2C1=O	n	n	x	x	n	x	x	x
